Measurements as given in publication PMC8711093 (Nature, 2021).
Positions count from the first letter of the chain named. “Also recorded” adds a separate entry of the source.

Assays:
dorsal horn neurons = assay: Spinal cord slice electrophysiology; format: cell-based, rat; details: for increase in eEPSC amplitude from baseline: reversal of the ADO tone; for sEPSC frequency and amplitude: nerve-injured rats, superfusion, reversed by DPCPX, n=8
How it was run: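 Parasagittal lumbar cord slices (340 μm) from PNL and sham Sprague-Dawley rats, 9-15 weeks, cut in ice-cold sucrose ACSF and superfused at 2 ml/min, 34°C. Whole-cell voltage clamp at −70 mV in lamina I-II neurons; Cs-based internal with QX-314. eEPSCs evoked by dorsal root stimulation (C and A fibre) with gabazine 10 μM and strychnine 0.5 μM. Test compound superfused after stable baseline, then 1 μM DPCPX.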

nerve-injured rats [1] = format: in vivo, rat; details: intrathecal
How it was run: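 Sciatic nerve partially ligated (one third to one half) under isoflurane; allodynia confirmed at day 14. Intrathecal catheters placed at day 12 in male and female Sprague-Dawley rats, 9-14 weeks. After baseline, blinded 10 μL dose (DMSO/saline 60:40) plus 25 μL saline flush. Von Frey filaments 0.52-14.8 g, up-down method, over a time course, including 1 h post-dose. n = 8-10; catheter placement checked with lignocaine.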

[2] = target: A1R-rHDL particles with Gi2 heterotrimeric protein (Homo sapiens, UniProt P30542); assay: [3H]DPCPX dissociation at A1R-rHDL particles with saturating Gi2; format: binding; details: 30 μM MIPS521; saturating concentration of Gi2; SLV320 isotopic dilution
How it was run: (§1)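 Purified A1R reconstituted into MSP1D1 nanodiscs (POPC:POPG 3:2; molar ratio 1:10:800) for 1 h at 4°C, then Bio-beads overnight; empty discs removed on anti-Flag resin. Particles ± Gi2 heterotrimer (1:50 molar) were equilibrated 1 h with 2 nM [3H]DPCPX ± 30 μM test compound. Dissociation started with excess SLV320, filtered on GF/C and counted. Fitted to mono-exponential decay; n = 3-5, duplicate.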

[3] = target: T1, human A1R expressed in CHO cells (Homo sapiens, UniProt P30542); format: cell-based
T1 sequence (P30542 1-326): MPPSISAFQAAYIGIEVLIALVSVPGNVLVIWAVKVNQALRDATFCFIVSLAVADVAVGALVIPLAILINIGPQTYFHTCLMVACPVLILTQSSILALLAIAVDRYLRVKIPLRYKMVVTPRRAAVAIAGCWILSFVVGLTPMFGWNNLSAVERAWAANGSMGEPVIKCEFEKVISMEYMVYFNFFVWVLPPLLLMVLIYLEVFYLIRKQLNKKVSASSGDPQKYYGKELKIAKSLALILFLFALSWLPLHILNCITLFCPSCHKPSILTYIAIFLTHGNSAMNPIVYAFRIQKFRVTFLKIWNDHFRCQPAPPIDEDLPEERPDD
How it was run: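 FlpIN-CHO cells stably expressing WT A1R, grown in DMEM with 20 mM HEPES, 5% FBS and hygromycin B; seeded at 20,000 cells/well overnight. At 37°C in HEPES-buffered saline with rolipram, pH 7.45: 30 min preincubation, 10 min test compound, then 3 μM forskolin ± increasing ADO for 30 min. Stopped with ice-cold ethanol; cAMP expressed as % of forskolin response.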

mutant A1R [4] = target: T2, mutant A1R (Homo sapiens, UniProt P30542, S246A); format: binding; details: S246^6.47A
T2 sequence (P30542 1-326 S246A): T1 sequence (P30542 1-326) with S246A

mutant A1R [5] = target: T3, mutant A1R (Homo sapiens, UniProt P30542, M283V); format: binding; details: M283^7.48V
T3 sequence (P30542 1-326 M283V): T1 sequence (P30542 1-326) with M283V

mutant A1R [6] = target: T4, mutant A1R (Homo sapiens, UniProt P30542, L276A); format: binding; details: L276^7.41A
T4 sequence (P30542 1-326 L276A): T1 sequence (P30542 1-326) with L276A

mutant A1R [7] = format: binding, human; details: bulkier side chains at position 7.44 (G279^7.44)
mutant A1R [8] = target: T5, mutant A1R (Homo sapiens, UniProt P30542, L242A/L245A); format: binding; details: alanine mutation of both L242^6.43 and L245^6.46
T5 sequence (P30542 1-326 L242A/L245A): T1 sequence (P30542 1-326) with L242A, L245A

mutant A1R [9] = target: T6, mutant A1R (Homo sapiens, UniProt P30542, F275V); format: binding; details: F275^7.40V
T6 sequence (P30542 1-326 F275V): T1 sequence (P30542 1-326) with F275V

rats = assay: Rotarod; format: in vivo, rat
rat atrial beat rate = assay: Isolated rat atrial experiments; details: isolated rat atria, concentration-response
[10] = target: T7, A1R alone reconstituted in rHDL (Homo sapiens, UniProt P30542); assay: [3H]DPCPX dissociation at A1R-rHDL particles, absence of G protein; format: binding; details: 30 μM MIPS521, SLV320 isotopic dilution
T7 sequence (P30542 1-326): T1 sequence (P30542 1-326)
How it was run: as §1

[11] = Stability in human plasma; format: in vitro ADME
Stability in rat plasma = format: in vitro ADME
nerve-injured rats [12] = assay: Conditioned place preference; format: in vivo, rat; details: intrathecal; for time spent in the drug paired chamber: nerve-injured rats, n=8
How it was run: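 Male and female Sprague-Dawley rats, 10-16 weeks, with partial sciatic nerve ligation and lumbar intrathecal catheters. Three-chamber box; pre-conditioning began 10 days post-surgery, excluding rats spending >80% of time in one chamber. Vehicle (DMSO/saline 60:40 or saline) was paired with one chamber in the morning and intrathecal drug with the opposite chamber 4 h later, counterbalanced. Rats were recorded 15 min with free access 20 h later; n = 8/group; morphine positive control.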

[13] = operational model, ADO, 3 μM forskolin
[14] = intrathecal, compared to vehicle controls, n=3-4

A1R-rHDL particles with Gi2 heterotrimeric protein, sequence (P62873 whole entry, one chain of several): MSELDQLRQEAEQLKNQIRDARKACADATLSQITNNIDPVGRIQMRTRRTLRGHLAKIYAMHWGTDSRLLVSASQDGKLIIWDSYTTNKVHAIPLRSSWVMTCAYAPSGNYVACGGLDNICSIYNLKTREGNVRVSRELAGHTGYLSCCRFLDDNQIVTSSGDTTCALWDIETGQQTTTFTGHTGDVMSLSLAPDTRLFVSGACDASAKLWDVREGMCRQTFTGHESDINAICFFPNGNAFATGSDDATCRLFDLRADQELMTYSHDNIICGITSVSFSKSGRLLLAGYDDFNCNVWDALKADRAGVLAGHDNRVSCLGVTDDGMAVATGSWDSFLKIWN
A1R-rHDL particles with Gi2 heterotrimeric protein, sequence (P59768 2-68, one chain of several, further chain): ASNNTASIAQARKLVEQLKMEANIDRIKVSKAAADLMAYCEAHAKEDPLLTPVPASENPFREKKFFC
A1R-rHDL particles with Gi2 heterotrimeric protein, sequence (P04899 2-355, one chain of several, further chain): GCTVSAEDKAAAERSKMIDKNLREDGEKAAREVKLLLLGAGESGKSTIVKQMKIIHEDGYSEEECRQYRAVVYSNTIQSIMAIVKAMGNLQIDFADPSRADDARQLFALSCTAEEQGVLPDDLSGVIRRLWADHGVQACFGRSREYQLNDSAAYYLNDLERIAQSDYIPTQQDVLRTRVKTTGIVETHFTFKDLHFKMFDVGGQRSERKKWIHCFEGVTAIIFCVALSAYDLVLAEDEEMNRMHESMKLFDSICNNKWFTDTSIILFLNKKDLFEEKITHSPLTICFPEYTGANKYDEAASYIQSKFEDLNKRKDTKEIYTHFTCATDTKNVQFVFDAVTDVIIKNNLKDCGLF

CCCn1c(=O)c2[nH]c(C3CCCC3)nc2n(CCC)c1=O [DPCPX, reference compound]
increase in eEPSC amplitude from baseline (dorsal horn neurons; nerve-injured animals): 19.7 ± 6.1% | increase in eEPSC amplitude from baseline (dorsal horn neurons; sham controls): 7.89 ± 2.7%

Nc1scc(-c2cc(C(F)(F)F)cc(C(F)(F)F)c2)c1C(=O)c1ccc(Cl)cc1 [MIPS521]
mechanical hyperalgesia (paw withdrawal threshold) (nerve-injured rats [1]; compared with VCP171): reversed the mechanical hyperalgesia at lower concentrations than VCP171 | effect on dissociation of pre-equilibrated [3H]DPCPX [2]: even more profound retardation | affinity for the A1R allosteric site, pKB ([3]; operational model of allosterism and agonism, ADO, 3 μM forskolin, n=3): 4.95 ± 0.40 | positive cooperativity with ADO, Log αβ [3, 13]: 1.81 ± 0.53 | direct allosteric agonism / signaling efficacy, Log τB ([3]; operational model, recombinant CHO cells): 0.96 ± 0.34 | change in PAM affinity (pKB) vs wild type (mutant A1R [4]): significant decrease in both PAM affinity and cooperativity | change in binding cooperativity (log α) with NECA vs wild type (mutant A1R [4]): significant decrease in both PAM affinity and cooperativity | change in PAM affinity (pKB) vs wild type (mutant A1R [5]): significantly reduced the affinity | change in PAM affinity (pKB) vs wild type (mutant A1R [6]): significantly decreased MIPS521 affinity | change in PAM affinity (pKB) vs wild type (mutant A1R [7]): significant loss of both modulator affinity and cooperativity | change in binding cooperativity (log α) with NECA vs wild type (mutant A1R [7]): significant loss of both modulator affinity and cooperativity | change in PAM affinity (pKB) vs wild type (mutant A1R [8]): no effect on affinity | change in binding cooperativity (log α) with NECA vs wild type (mutant A1R [8]): significant decrease in PAM cooperativity | change in PAM affinity (pKB) vs wild type (mutant A1R [9]): decrease in affinity | rotarod latency to fall / motor function (rats; [14]): neither MIPS521 nor VCP171 affected motor function; also recorded: not significantly different to vehicle controls | effect on rat atrial beat rate (rat atrial beat rate): minimal effect | effect on dissociation of pre-equilibrated [3H]DPCPX [10]: no effect | sEPSC frequency and amplitude (dorsal horn neurons): reduced | pEC50 for reducing eEPSCs (dorsal horn neurons; spinal cord from nerve-injured animals, n=4-12): 6.9 ± 0.4 | stability in plasma ([11]; 4-hour incubation period): stable | stability in plasma (Stability in rat plasma; 4-hour incubation period): stable | time spent in the drug paired chamber (nerve-injured rats [12]; 10 μg): increased the time nerve-injured rats spent in the drug paired chamber | spontaneous pain (nerve-injured rats [12]; lower dose than VCP171 (10 μg)): significantly reduced spontaneous pain

Nc1scc(-c2cccc(C(F)(F)F)c2)c1C(=O)c1ccccc1 [VCP171, (2-amino-4-(3-(trifluoromethyl)phenyl)thiophen-3-yl)(phenyl)methanone]
allodynia (paw withdrawal threshold) (nerve-injured rats [1]; 30 μg): small reduction of allodynia | paw withdrawal threshold (nerve-injured rats [1]; 1-10 μg): no effect | Kb [3]: 3.16 µM | positive cooperativity with ADO, Log αβ [3, 13]: 0.76 ± 0.25 | rotarod latency to fall / motor function (rats; both, Sprague Dawley, rat, in vivo): neither MIPS521 nor VCP171 affected motor function | rotarod latency to fall / motor function (rats; rat, in vivo): not significantly different to vehicle controls | sEPSC frequency and amplitude (dorsal horn neurons): reduced | time stable in plasma [11]: at least 4 h | time stable in plasma (Stability in rat plasma): at least 4 h | spontaneous pain (nerve-injured rats [12]; 30 μg (highest dose)): reduced spontaneous pain | time spent in the drug paired chamber (nerve-injured rats [12]; 30 μg): increased the time nerve-injured rats spent in the drug paired chamber

CN1CC[C@]23c4c5ccc(O)c4O[C@H]2[C@@H](O)C=C[C@H]3[C@H]1C5 [morphine, reference compound]
rotarod latency to fall / motor function (rats; [14]): reduces rotarod latency to fall | time spent in the drug paired chamber (nerve-injured rats [12]; 10 μg): increased the time nerve-injured rats spent in the drug paired chamber
